Results from different studies.
Each line is one published result; the experiments were not run side by side.
Cacna1b: Voltage-dependent N-type calcium channel subunit alpha-1B (Cacna1b, Rattus norvegicus, UniProt Q02294)
USP14: Ubiquitin carboxyl-terminal hydrolase 14 (USP14, Homo sapiens, UniProt P54578)
Genome polyprotein protease: Genome polyprotein, protease (ZIKV, UniProt A0A024B7W1)
CTSB: Cathepsin B (CTSB, Homo sapiens, UniProt P07858)
DPP9: Dipeptidyl peptidase 9 (DPP9, Homo sapiens, UniProt Q86TI2)

Structure (SMILES) | target | effect on | action | technique | concentration | pH | inhibition [%]
OC(CCN1CC=C(c2ccc(F)cc2)CC1)c1ccc(F)c2ccccc12 (stereo not drawn) | Plasmepsin II (Plasmodium falciparum, UniProt P46925) | enzyme activity | inhibitor | – | 5 µM | – | 18
CC(C)N1CCC[C@H]1CNC(=O)c1cn(C2CCCC2)c(=O)c2c1c1ccccc1n2C | Cacna1b | ligand displacement | – | radioligand | 10 µM | – | 2
N=C(N)c1ccc2cc(OC(=O)c3ccc(N=C(N)N)cc3)ccc2c1 | USP14 | enzyme activity | inhibitor | – | 10 µM | – | 0
CC(C)Cn1cnc2c(N)nc3ccccc3c21 | Alpha-1A adrenergic receptor (Adra1a, Rattus norvegicus, UniProt P43140) | ligand displacement | – | radioligand | 10 µM | – | 65
Oc1cc(O)c2c(c1)O[C@H](c1cc(O)c(O)c(O)c1)[C@H](O)C2 | Genome polyprotein protease | enzyme activity | inhibitor | FRET | 100 µM | pH 7 | 7
Cn1cc(-c2cccc(N3CCc4c(sc5c4CC(C)(C)C5)C3=O)c2CO)cc(Nc2ccncn2)c1=O | MAP kinase-activated protein kinase 3 (MAPKAPK3, Homo sapiens, UniProt Q16644) | enzyme activity | inhibitor | – | 1 µM | – | 4
COc1cc(Nc2ncc(F)c(Nc3ccc4c(n3)NC(=O)C(C)(C)O4)n2)cc(OC)c1OC | Mitogen-activated protein kinase kinase kinase kinase 1 (MAP4K1, Homo sapiens, UniProt Q92918) | binding | – | competition with immobilised ligand | 10 µM | – | 70
CC(C)C[C@H](NC(=O)[C@H]1O[C@@H]1C(=O)O)C(=O)NCCCCN=C(N)N | CTSB | enzyme activity | inhibitor | – | 5 nM | – | 77
O=C(O)c1cc(O)c(O)c(O)c1 | Genome polyprotein protease | enzyme activity | inhibitor | FRET | 100 µM | pH 7 | 15
O=c1c(O)c(-c2ccc(O)c(O)c2)oc2cc(O)cc(O)c12 | Genome polyprotein protease | enzyme activity | inhibitor | – | 200 µM | pH 8.5 | 100
O=c1cc(-c2ccccc2)oc2cc(O)cc(O)c12 | Genome polyprotein protease | enzyme activity | inhibitor | FRET | 100 µM | pH 7 | 19
N#Cc1ccc(NCCNCC(=O)N2N=CCC2C#N)nc1 (stereo not drawn) | DPP9 | enzyme activity | inhibitor | – | 0.1 µM | – | 0
C[C@H](C(=O)N[C@H]1COc2ccccc2[C@@H]1S(C)(=O)=O)c1ccc(F)cc1 | Cacna1b | cell-free assay | – | – | 10 µM | – | 11
O=C(Nc1cccnn1)N1CCN([C@@H]2CCOc3cc(C(F)(F)F)ccc32)CC1 | C-C chemokine receptor type 2 (CCR2, Homo sapiens, UniProt P41597) | cell-free assay | – | – | 20 µM | – | -9
COc1ccc(-c2oc3c(CC=C(C)C)c(O)cc(O)c3c(=O)c2O)cc1 | Genome polyprotein protease | enzyme activity | inhibitor | FRET | 100 µM | pH 7 | 19
CCOC(=O)c1ccc(OC(=O)CCCCCNC(=N)N)cc1 | DPP9 | enzyme activity | inhibitor | – | 10 µM | – | 14
Cc1ncc(C)n2nc(/C=C/c3nc(N4CCCC4)cc(N4CCOCC4)n3)nc12 | Oxysterols receptor LXR-beta (NR1H2, Homo sapiens, UniProt P55055) | cell-free assay | – | – | 10 µM | – | -19
CCN(CC)CCCC[C@H](NC(=O)[C@H](CC(C)C)NC(=O)[C@H](C)NC(=O)[C@H](Cc1ccccc1)NC(=O)c1ccc(C(C)(C)C)cc1)C(=O)N[C@@H](CO)C(=O)OC | C-X-C chemokine receptor type 2 (CXCR2, Homo sapiens, UniProt P25025) | ligand displacement | – | radioligand | 10 µM | – | -12
C#Cc1n[nH]c2c(-c3cn([C@@H](C)c4ccccn4)c(=O)[nH]c3=O)cc(F)cc12 | Cyclin-dependent kinase 8, with cyclin C (CDK8, Homo sapiens, UniProt P49336) | enzyme activity | inhibitor | – | 0.1 µM | – | -1.7
CN(C)C(=O)COC(=O)Cc1ccc(OC(=O)c2ccc(NC(=N)N)cc2)cc1 | CTSB | enzyme activity | inhibitor | – | 10 µM | – | 0
Cn1c(=O)c2ncnnc2n(C)c1=O | USP14 | enzyme activity | inhibitor | – | 17 µM | – | 96
O=C1N=C(N2CCCCN2)S/C1=C\c1ccc(F)cc1O | 5-hydroxytryptamine receptor 6 (HTR6, Homo sapiens, UniProt P50406) | ligand displacement | – | radioligand | 10 µM | – | < 10
C[C@@H]1O[C@@H](O[C@H]2[C@H](Oc3cc(O)c4c(c3)O[C@H](c3ccc(O)cc3)CC4=O)O[C@H](CO)[C@@H](O)[C@@H]2O)[C@H](O)[C@H](O)[C@H]1O | Genome polyprotein protease | enzyme activity | inhibitor | FRET | 100 µM | pH 7 | 12.5
C#Cc1n[nH]c2c(-c3cn([C@@H](C)c4ccccc4)c(=O)[nH]c3=O)cc(F)cc12 | Dual specificity protein kinase CLK3 (CLK3, Homo sapiens, UniProt P49761) | enzyme activity | inhibitor | – | 0.1 µM | – | -0.8
